From ChEMBL document CHEMBL1140795, “Antimicrobial activities of the bromophenols from the red alga Odonthalia corymbifera and some synthetic derivatives” (2008)
Converted amounts (≈) assume the structure as drawn.

Experiments:
Trichophyton rubrum = assay: Antifungal activity against Trichophyton rubrum IFO 9185 after 48 to 72 hrs; type: functional
Summary of the method: (§1)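 Filamentous fungi were grown on potato dextrose agar for 2 weeks at 28 °C. Spores were washed three times in sterile water and resuspended at 10⁵ spores/ml. Compounds were dissolved in DMSO and serially diluted twofold in potato dextrose broth. Wells received broth containing about 10⁴ cells/ml and were incubated 48–72 h at 28 °C. The MIC was recorded.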

Staphylococcus aureus = assay: Antibacterial activity against Staphylococcus aureus ATCC 6538p after 24 hrs; type: functional
Summary of the method: (§2)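 Bacteria were grown overnight in LB broth at 37 °C, harvested by centrifugation and washed twice with sterile water. Test compounds were dissolved as DMSO stocks and serially diluted twofold in Standard method broth. Wells received broth containing about 10⁵ cfu/ml of bacteria and were incubated 24 h at 37 °C. The MIC was recorded.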

Trichophyton benhamiae = assay: Antifungal activity against Trichophyton mentagrophytes IFO 40996 after 48 to 72 hrs; type: functional, Arthroderma benhamiae; summary of the method: as §1
Micrococcus luteus = assay: Antibacterial activity against Micrococcus luteus IFC 12708 after 24 hrs; type: functional; summary of the method: as §2
Candida albicans = assay: Antifungal activity against Candida albicans ATCC 10231 after 48 to 72 hrs; type: functional
Summary of the method: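 C. albicans ATCC 10231 was grown 48 h at 28 °C in YPD broth (1% yeast extract, 2% peptone, 2% dextrose), centrifuged and washed twice with sterile water. Compounds were dissolved in DMSO and serially diluted twofold in potato dextrose broth. Wells received broth containing about 10³ cells/ml and were incubated 48–72 h at 28 °C. The MIC was recorded.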

Salmonella typhimurium = assay: Antibacterial activity against Salmonella Typhimurium ATCC 14028 after 24 hrs; type: functional, Salmonella enterica subsp. enterica serovar Typhimurium; conditions: Salmonella enterica, ATCC 14028, 24 h; summary of the method: as §2
Aspergillus fumigatus = assay: Antifungal activity against Aspergillus fumigatus HIC6094 after 48 to 72 hrs; type: functional; summary of the method: as §1
Escherichia coli = assay: Antibacterial activity against Escherichia coli ATCC 25922 after 24 hrs; type: functional; conditions: ATCC 25922, 24 h; summary of the method: as §2
Bacillus subtilis = assay: Antibacterial activity against Bacillus subtilis ATCC 6633 after 24 hrs; type: functional; conditions: ATCC 6633, 24 h; summary of the method: as §2
Proteus vulgaris = assay: Antibacterial activity against Proteus vulgaris ATCC 3851 after 24 hrs; type: functional; conditions: ATCC 3851, 24 h; summary of the method: as §2

COCc1cc(O)c(O)c(Br)c1Br
MIC (Trichophyton rubrum): 12.5 µg/mL (≈ 40.1 µM) | MIC (Staphylococcus aureus): > 100 µg/mL | MIC (Trichophyton benhamiae): 12.5 µg/mL (≈ 40.1 µM) | MIC (Micrococcus luteus): > 100 µg/mL | MIC (Candida albicans): 100 µg/mL (≈ 321 µM) | MIC (Salmonella typhimurium): > 100 µg/mL | MIC (Aspergillus fumigatus): > 100 µg/mL | MIC (Escherichia coli): > 100 µg/mL | MIC (Bacillus subtilis): > 100 µg/mL | MIC (Proteus vulgaris): > 100 µg/mL

OCc1cc(O)c(O)c(Br)c1Cc1cc(O)c(O)c(Br)c1Br
MIC (Trichophyton rubrum): 50 µg/mL (≈ 100 µM) | MIC (Staphylococcus aureus): 50 µg/mL (≈ 100 µM) | MIC (Trichophyton benhamiae): 50 µg/mL (≈ 100 µM) | MIC (Micrococcus luteus): 50 µg/mL (≈ 100 µM) | MIC (Candida albicans): 100 µg/mL (≈ 200 µM) | MIC (Salmonella typhimurium): 100 µg/mL (≈ 200 µM) | MIC (Aspergillus fumigatus): > 100 µg/mL | MIC (Escherichia coli): > 100 µg/mL | MIC (Bacillus subtilis): 100 µg/mL (≈ 200 µM) | MIC (Proteus vulgaris): 100 µg/mL (≈ 200 µM)

Oc1ccc(Cc2ccc(O)c(Br)c2)cc1Br
MIC (Trichophyton rubrum): > 100 µg/mL | MIC (Staphylococcus aureus): 25 µg/mL (≈ 69.8 µM) | MIC (Trichophyton benhamiae): > 100 µg/mL | MIC (Micrococcus luteus): 12.5 µg/mL (≈ 34.9 µM) | MIC (Candida albicans): > 100 µg/mL | MIC (Salmonella typhimurium): 25 µg/mL (≈ 69.8 µM) | MIC (Aspergillus fumigatus): > 100 µg/mL | MIC (Escherichia coli): > 100 µg/mL | MIC (Bacillus subtilis): 12.5 µg/mL (≈ 34.9 µM) | MIC (Proteus vulgaris): 25 µg/mL (≈ 69.8 µM)

Oc1c(Br)cc(Br)cc1Cc1cc(Br)cc(Br)c1O
MIC (Trichophyton rubrum): > 100 µg/mL | MIC (Staphylococcus aureus): 1.56 µg/mL (≈ 3.02 µM) | MIC (Trichophyton benhamiae): > 100 µg/mL | MIC (Micrococcus luteus): 1.56 µg/mL (≈ 3.02 µM) | MIC (Candida albicans): > 100 µg/mL | MIC (Salmonella typhimurium): 3.12 µg/mL (≈ 6.05 µM) | MIC (Aspergillus fumigatus): > 100 µg/mL | MIC (Escherichia coli): > 100 µg/mL | MIC (Bacillus subtilis): 1.56 µg/mL (≈ 3.02 µM) | MIC (Proteus vulgaris): 1.56 µg/mL (≈ 3.02 µM)

Oc1c(Br)cc(Cc2cc(Br)c(O)c(Br)c2)cc1Br
MIC (Trichophyton rubrum): > 100 µg/mL | MIC (Staphylococcus aureus): > 100 µg/mL | MIC (Trichophyton benhamiae): > 100 µg/mL | MIC (Micrococcus luteus): > 100 µg/mL | MIC (Candida albicans): > 100 µg/mL | MIC (Salmonella typhimurium): > 100 µg/mL | MIC (Aspergillus fumigatus): > 100 µg/mL | MIC (Escherichia coli): > 100 µg/mL | MIC (Bacillus subtilis): > 100 µg/mL | MIC (Proteus vulgaris): > 100 µg/mL

Oc1cc(Cc2cc(O)c(O)c(Br)c2Br)c(Br)c(Br)c1O
MIC (Trichophyton rubrum): 1.56 µg/mL (≈ 2.85 µM) | MIC (Staphylococcus aureus): 25 µg/mL (≈ 45.6 µM) | MIC (Trichophyton benhamiae): 1.56 µg/mL (≈ 2.85 µM) | MIC (Micrococcus luteus): 25 µg/mL (≈ 45.6 µM) | MIC (Candida albicans): 1.56 µg/mL (≈ 2.85 µM) | MIC (Salmonella typhimurium): 50 µg/mL (≈ 91.3 µM) | MIC (Aspergillus fumigatus): 0.78 µg/mL (≈ 1.42 µM) | MIC (Escherichia coli): > 100 µg/mL | MIC (Bacillus subtilis): 25 µg/mL (≈ 45.6 µM) | MIC (Proteus vulgaris): 50 µg/mL (≈ 91.3 µM)

Oc1c(Br)cc(Cc2cc(Br)c(O)c(Br)c2O)c(O)c1Br
MIC (Trichophyton rubrum): > 100 µg/mL | MIC (Staphylococcus aureus): > 100 µg/mL | MIC (Trichophyton benhamiae): > 100 µg/mL | MIC (Micrococcus luteus): > 100 µg/mL | MIC (Candida albicans): > 100 µg/mL | MIC (Salmonella typhimurium): > 100 µg/mL | MIC (Aspergillus fumigatus): > 100 µg/mL | MIC (Escherichia coli): > 100 µg/mL | MIC (Bacillus subtilis): > 100 µg/mL | MIC (Proteus vulgaris): > 100 µg/mL

CC1(C)S[C@@H]2[C@H](NC(=O)[C@H](N)c3ccccc3)C(=O)N2[C@H]1C(=O)O [AMPICILLIN]
MIC (Staphylococcus aureus): 1.56 µg/mL (≈ 4.46 µM) | MIC (Micrococcus luteus): 1.56 µg/mL (≈ 4.46 µM) | MIC (Salmonella typhimurium): 3.12 µg/mL (≈ 8.93 µM) | MIC (Escherichia coli): 12.5 µg/mL (≈ 35.8 µM) | MIC (Bacillus subtilis): 1.56 µg/mL (≈ 4.46 µM) | MIC (Proteus vulgaris): 3.12 µg/mL (≈ 8.93 µM)

Oc1ccc(Br)cc1Cc1cc(Br)ccc1O
MIC (Trichophyton rubrum): > 100 µg/mL | MIC (Staphylococcus aureus): 3.12 µg/mL (≈ 8.71 µM) | MIC (Trichophyton benhamiae): > 100 µg/mL | MIC (Micrococcus luteus): 1.56 µg/mL (≈ 4.36 µM) | MIC (Candida albicans): > 100 µg/mL | MIC (Salmonella typhimurium): 3.12 µg/mL (≈ 8.71 µM) | MIC (Aspergillus fumigatus): > 100 µg/mL | MIC (Escherichia coli): > 100 µg/mL | MIC (Bacillus subtilis): 3.12 µg/mL (≈ 8.71 µM) | MIC (Proteus vulgaris): 3.12 µg/mL (≈ 8.71 µM)

Oc1ccccc1Cc1cc(Br)ccc1O
MIC (Trichophyton rubrum): > 100 µg/mL | MIC (Staphylococcus aureus): 25 µg/mL (≈ 89.6 µM) | MIC (Trichophyton benhamiae): > 100 µg/mL | MIC (Micrococcus luteus): 25 µg/mL (≈ 89.6 µM) | MIC (Candida albicans): > 100 µg/mL | MIC (Salmonella typhimurium): 25 µg/mL (≈ 89.6 µM) | MIC (Aspergillus fumigatus): > 100 µg/mL | MIC (Escherichia coli): > 100 µg/mL | MIC (Bacillus subtilis): 25 µg/mL (≈ 89.6 µM) | MIC (Proteus vulgaris): 25 µg/mL (≈ 89.6 µM)

C[C@@H]1[C@H](O)[C@@H](C)/C=C/C=C/C=C/C=C/C=C/C=C/C=C/[C@H](O[C@@H]2O[C@H](C)[C@@H](O)[C@H](N)[C@@H]2O)C[C@@H]2O[C@](O)(C[C@@H](O)C[C@@H](O)[C@H](O)CC[C@@H](O)C[C@@H](O)CC(=O)O[C@H]1C)C[C@H](O)[C@H]2C(=O)O [AMPHOTERICIN B]
MIC (Trichophyton rubrum): 3.12 µg/mL (≈ 3.38 µM) | MIC (Trichophyton benhamiae): 3.12 µg/mL (≈ 3.38 µM) | MIC (Candida albicans): 6.25 µg/mL (≈ 6.76 µM) | MIC (Aspergillus fumigatus): 3.12 µg/mL (≈ 3.38 µM)

Oc1ccc(Cc2cc(Br)c(O)c(Br)c2)cc1Br
MIC (Trichophyton rubrum): > 100 µg/mL | MIC (Staphylococcus aureus): 12.5 µg/mL (≈ 28.6 µM) | MIC (Trichophyton benhamiae): > 100 µg/mL | MIC (Micrococcus luteus): 6.25 µg/mL (≈ 14.3 µM) | MIC (Candida albicans): > 100 µg/mL | MIC (Salmonella typhimurium): 6.25 µg/mL (≈ 14.3 µM) | MIC (Aspergillus fumigatus): > 100 µg/mL | MIC (Escherichia coli): > 100 µg/mL | MIC (Bacillus subtilis): 6.25 µg/mL (≈ 14.3 µM) | MIC (Proteus vulgaris): 6.25 µg/mL (≈ 14.3 µM)

OCc1cc(O)c(O)cc1Cc1ccc(O)c(O)c1
MIC (Trichophyton rubrum): > 100 µg/mL | MIC (Staphylococcus aureus): > 100 µg/mL | MIC (Trichophyton benhamiae): > 100 µg/mL | MIC (Micrococcus luteus): > 100 µg/mL | MIC (Candida albicans): > 100 µg/mL | MIC (Salmonella typhimurium): > 100 µg/mL | MIC (Aspergillus fumigatus): > 100 µg/mL | MIC (Escherichia coli): > 100 µg/mL | MIC (Bacillus subtilis): > 100 µg/mL | MIC (Proteus vulgaris): > 100 µg/mL

OCc1cc(O)c(O)c(Br)c1Br [LANOSOL]
MIC (Trichophyton rubrum): 50 µg/mL (≈ 168 µM) | MIC (Staphylococcus aureus): > 100 µg/mL | MIC (Trichophyton benhamiae): 50 µg/mL (≈ 168 µM) | MIC (Micrococcus luteus): > 100 µg/mL | MIC (Candida albicans): > 100 µg/mL | MIC (Salmonella typhimurium): > 100 µg/mL | MIC (Aspergillus fumigatus): > 100 µg/mL | MIC (Escherichia coli): > 100 µg/mL | MIC (Bacillus subtilis): > 100 µg/mL | MIC (Proteus vulgaris): > 100 µg/mL

COCc1cc(O)c(O)c(Br)c1Cc1cc(O)c(O)c(Br)c1Br
MIC (Trichophyton rubrum): 25 µg/mL (≈ 48.7 µM) | MIC (Staphylococcus aureus): 25 µg/mL (≈ 48.7 µM) | MIC (Trichophyton benhamiae): 25 µg/mL (≈ 48.7 µM) | MIC (Micrococcus luteus): 25 µg/mL (≈ 48.7 µM) | MIC (Candida albicans): 25 µg/mL (≈ 48.7 µM) | MIC (Salmonella typhimurium): 25 µg/mL (≈ 48.7 µM) | MIC (Aspergillus fumigatus): 25 µg/mL (≈ 48.7 µM) | MIC (Escherichia coli): > 100 µg/mL | MIC (Bacillus subtilis): 25 µg/mL (≈ 48.7 µM) | MIC (Proteus vulgaris): 25 µg/mL (≈ 48.7 µM)

NCCc1cc(Br)c(O)c(Br)c1
MIC (Trichophyton rubrum): > 100 µg/mL | MIC (Staphylococcus aureus): 100 µg/mL (≈ 339 µM) | MIC (Trichophyton benhamiae): > 100 µg/mL | MIC (Micrococcus luteus): > 100 µg/mL | MIC (Candida albicans): 100 µg/mL (≈ 339 µM) | MIC (Salmonella typhimurium): > 100 µg/mL | MIC (Aspergillus fumigatus): > 100 µg/mL | MIC (Escherichia coli): > 100 µg/mL | MIC (Bacillus subtilis): > 100 µg/mL | MIC (Proteus vulgaris): > 100 µg/mL

Oc1ccc(Cc2ccc(O)c(O)c2)cc1O
MIC (Trichophyton rubrum): > 100 µg/mL | MIC (Staphylococcus aureus): > 100 µg/mL | MIC (Trichophyton benhamiae): > 100 µg/mL | MIC (Micrococcus luteus): > 100 µg/mL | MIC (Candida albicans): > 100 µg/mL | MIC (Salmonella typhimurium): > 100 µg/mL | MIC (Aspergillus fumigatus): > 100 µg/mL | MIC (Escherichia coli): > 100 µg/mL | MIC (Bacillus subtilis): > 100 µg/mL | MIC (Proteus vulgaris): > 100 µg/mL
